In assay [1] the target is Tubulin. Description: Inhibition of tubulin polymerization (unknown origin) preincubated for 15 mins followed by GTP addition measured for 20 mins by spectrophotometric method. The assay is classed as protein-complex assay, Homo sapiens. In outline: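 Purified tubulin at 10 µM in 0.8 M monosodium glutamate pH 6.6 with 4% DMSO and varying compound; preincubated 15 min at 30 °C, chilled on ice, GTP to 0.4 mM added, turbidity at 350 nm followed 20 min at 30 °C. Extent of assembly measured; IC50 derived.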

The target in assay [2] is T1, Tubulin (Homo sapiens) (UniProt P68371+Q9H4B7+P0DPH7+P68366+Q13509+Q71U36+P04350+Q3ZCM7+P07437+P68363+Q9BQE3+Q6PEY2+Q13885+Q9BVA1+Q9BUF5). Description: Inhibition of [3H]colchicine binding to tubulin (unknown origin) at 5 uM after 10 mins relative to control. The assay is classed as protein-complex assay.
The target in assay [3] is T1, Tubulin (Homo sapiens). Put plainly: Inhibition of tubulin polymerization in human HeLa cells assessed as fragmented or multipolar spindles formation at 20 nM by DAPI staining based immunofluorescence analysis. Format: cell-based. In a few lines: (§1)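 HeLa cells on poly-L-lysine coverslips treated 24 h with 20–100 nM compound, fixed in methanol 6 min, immunostained for α-tubulin (FITC secondary), DNA counterstained with DAPI; spindle and microtubule morphology of mitotic cells examined by epifluorescence microscopy with 100× oil objective.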

Assay [4] has as its target T1, Tubulin (Homo sapiens). Put plainly: Inhibition of tubulin polymerization in human HeLa cells assessed as formation of sparse tubulin foci at >= 50 nM by DAPI staining based immunofluorescence analysis. The assay is classed as cell-based. In outline:
as §1

In assay [5] the test system is NCI/ADR-RES. Put plainly: Growth inhibition of human NCI/ADR-RES cells after 96 hrs by trypan blue exclusion assay. Format: functional, cell-based.
Assay [6] relates to OVCAR-8. Put plainly: Growth inhibition of human OVCAR8 cells after 96 hrs by trypan blue exclusion assay. Format: functional, cell-based. Conditions: OVCAR-8, 96 h.
Assay [7] relates to MCF7. Put plainly: Growth inhibition of human MCF7 cells after 96 hrs by trypan blue exclusion assay. Format: functional, cell-based. Conditions: MCF7, 96 h.
Assay [8] has as its system HeLa. Put plainly: Induction of cell death in human HeLa cells at 20 nM after 24 hrs by annexin V-FITC staining based flow cytometry. In general terms: Flow cytometry measures light scatter and fluorescence of single cells or particles in a stream.
For assay [9], the target named is T1, Tubulin (Homo sapiens). Description: Inhibition of tubulin polymerization in human HeLa cells assessed as microtubule asters formation at 100 nM by DAPI staining based immunofluorescence analysis. Format: cell-based. In a few lines:
as §1

The target in assay [10] is T1, Tubulin (Homo sapiens). Put plainly: Inhibition of tubulin polymerization in human HeLa cells assessed as fragmented or multipolar spindles formation at 20 to 50 nM by DAPI staining based immunofluorescence analysis. The assay is classed as cell-based. In outline:
as §1

In assay [11] the test system is HepG2. Description: Growth inhibition of human HepG2 cells after 48 hrs by MTT assay. Conditions: HepG2, 48 h. Format: functional, cell-based. On the technique in general: Tetrazolium assays rely on reduction of a dye to a coloured formazan, in cell work by metabolically active cells.

Calls of active or inactive are those of the source. No cut-off for these calls is given here.

Usually IC50 stands for the point on the concentration scale where inhibition reaches its midpoint. In general, inhibition refers to how much of the control response was suppressed. The compound `COc1cc(Sc2c[nH]c3ccc(-c4cccs4)cc23)cc(OC)c1OC` had a half-inhibitory concentration (IC50) in assay [1] of 1300 nM. Further, in assay [2], the inhibition worked out at 76%.

Compound `COc1cc(Sc2c[nH]c3c(-c4ccoc4)cccc23)cc(OC)c1OC` returned an IC50 in assay [1] of 1300 nM. The inhibition in assay [2] turned out to be 86%.

`COc1cc(Sc2c[nH]c3cc(-c4ccco4)ccc23)cc(OC)c1OC` registered an IC50 in assay [1] of 590 nM. Moreover, the inhibition in assay [2] came to 97%.

In [1], `COc1cc(Sc2c[nH]c3ccc(-c4ccsc4)cc23)cc(OC)c1OC` had an IC50 of 1700 nM. The inhibition in assay [2] was 72%.

As to `COc1cc(Sc2c[nH]c3c(-c4ccsc4)cccc23)cc(OC)c1OC`, in [1], half-maximal inhibition (IC50) required 1300 nM. Further, the inhibition in [2] was 77%.

In the case of `COc1cc(Sc2c[nH]c3cc(-c4ccsc4)ccc23)cc(OC)c1OC`, the inhibition entry in [3] and in [4] was “Active” in each case. The compound also yielded an IC50 in assay [1] of 580 nM. In assay [2], this compound displayed an inhibition of 97%.

For `COc1ccc(/C=C\c2cc(OC)c(OC)c(OC)c2)cc1O` [COMBRETASTATIN A4], the IC50 was 3.5 nM in [5], 4 nM in [6] and 5 to 13 nM in [7].

`COc1cc(Sc2c[nH]c3cc(-c4ccoc4)ccc23)cc(OC)c1OC` returned an IC50 in assay [1] of 2300 nM. This compound registered an inhibition in assay [2] of 90%.

On to `CC[C@]1(O)C[C@@H]2CN(CCc3c([nH]c4ccccc34)[C@@](C(=O)OC)(c3cc4c(cc3OC)N(C)[C@H]3[C@@](O)(C(=O)OC)[C@H](OC(C)=O)[C@]5(CC)C=CCN6CC[C@]43[C@@H]65)C2)C1`, for which, in [8], the result was Active.

With `COc1cc(C(=O)c2c[nH]c3c(-c4ccoc4)cccc23)cc(OC)c1OC`, half-maximal inhibition in assay [1] (IC50) was put at 3000 nM. Also, the inhibition in assay [2] amounted to 29%.

Take `COc1cc(C(=O)c2c[nH]c3cc(-c4ccco4)ccc23)cc(OC)c1OC`: the midpoint of inhibition in assay [1], the IC50, lay at 760 nM. In [2], this compound gave an inhibition of 96%.

`COc1cc(Sc2c(-c3cccs3)[nH]c3ccccc23)cc(OC)c1OC` registered an IC50 in [1] of 740 nM. This compound had an inhibition in assay [2] of 88%.

`COc1cc(Sc2c[nH]c3cc(-c4cccs4)ccc23)cc(OC)c1OC` displayed an IC50 in assay [1] of 470 nM. In [2], this compound displayed an inhibition of 95%.

Take `COc1cc(Sc2c[nH]c3ccc(-c4ccco4)cc23)cc(OC)c1OC`: the IC50 in assay [1] is 870 nM. This compound displayed an inhibition in [2] of 81%.

In turn, `COc1cc(C(=O)c2c[nH]c3cc(-c4ccsc4)ccc23)cc(OC)c1OC` yielded an IC50 in [1] of 600 nM. In assay [2], the inhibition came to 94%.

With `COc1cc(Sc2c[nH]c3c(-c4ccco4)cccc23)cc(OC)c1OC`, the half-inhibitory concentration (IC50) in assay [1] is 640 nM. For the same compound, the inhibition in [2] was found to be 95%.

Consider `COc1cc(C(=O)c2c[nH]c3cc(-c4ccoc4)ccc23)cc(OC)c1OC`, for which it took 610 nM to reach half-maximal inhibition in assay [1] (IC50). This compound returned an inhibition in assay [2] of 96%.

On to `COc1cc(Sc2c[nH]c3c(-c4cccs4)cccc23)cc(OC)c1OC`, for which the inhibition result in [9] and in [10] was “Active” throughout. In assay [1], this compound showed an IC50 of 570 nM. Also, the inhibition in [2] was determined as 89%.

For the compound `CC(=O)O[C@H]1C(=O)[C@@]2(C)[C@H]([C@H](OC(=O)c3ccccc3)[C@]3(O)C[C@H](OC(=O)[C@H](O)[C@@H](NC(=O)c4ccccc4)c4ccccc4)C(C)=C1C3(C)C)[C@]1(OC(C)=O)CO[C@@H]1C[C@@H]2O` [PACLITAXEL], the IC50 was 3100 nM in [5], 2660 nM in [11], 4 nM in assay [6] and 5.5 nM in assay [7].

`COc1cc(Sc2c[nH]c3ccc(-c4ccoc4)cc23)cc(OC)c1OC` returned an IC50 in [1] of 1800 nM. Also, the inhibition in assay [2] was found to be 63%.

Take `COc1cc(C(=O)c2c[nH]c3c(-c4ccsc4)cccc23)cc(OC)c1OC`: the IC50 in [1] stood at 6200 nM.

In the case of `COc1cc(C(=O)c2c[nH]c3cc(-c4cccs4)ccc23)cc(OC)c1OC`, in assay [1], half-maximal inhibition (IC50) required 380 nM. The compound also registered an inhibition in [2] of 96%.

`COc1cc(C(=O)c2c[nH]c3c(-c4ccco4)cccc23)cc(OC)c1OC` displayed an inhibition in [2] of 70%.

In assay [1], `COc1cc(C(=O)c2c[nH]c3c(-c4cccs4)cccc23)cc(OC)c1OC` had an IC50 of 2600 nM. This compound gave an inhibition in assay [2] of 48%.

Values taken from ChEMBL document CHEMBL4270517, “New 6- and 7-heterocyclyl-1H-indole derivatives as potent tubulin assembly and cancer cell growth inhibitors” (Eur J Med Chem, 2018).
